Holding throughout (assay type): functional
Test [1] deals with Mus musculus. The test is described as follows: Number of survivors out of 6 ip implanted L1210 leukemia mouse, tested after 80 days at 30 mg/kg. The conditions noted are these: route intraperitoneal. An outline of the steps:
(§1)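 Female BDF1 mice implanted ip with ascitic fluid holding 10^5 L1210 cells. Saline-dissolved drug given ip daily on days 1-5, starting 24 h after implant. Six mice per dose group, followed 80 days. Survivors/total counted at day 80; ILS % from mean survival time vs controls.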

The test system of test [2] is Mus musculus. The test is described as follows: Antitumor activity against ip implanted L1210 leukemia in mouse after ip administration of 30 mg/kg for 5 days expressed as increase in mean life span. The conditions noted are these: route intraperitoneal; for ILS at 30 mg/kg: Mus musculus, L1210, ip, 120 h; for ILS: 30 mg/kg. In outline: (§2)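 Drug was dissolved in 0.9% NaCl, diluted just before use and given ip once daily for 5 consecutive days, starting 24 h after transplant. ILS % = mean survival time of treated vs control mice, observed for 80 days.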

The subject of test [3] is Mus musculus. The test is described as follows: Number of survivors out of 6 ip implanted L1210 leukemia mouse tested after 80 days at 10 mg/kg. Particulars: route intraperitoneal. An outline of the steps: as §1
Test [4] deals with Mus musculus. The test is described as follows: Antitumor activity against ip implanted L1210 leukemia in mouse after ip administration of 10 mg/kg for 5 days expressed as increase in mean life span. Particulars: route intraperitoneal; for ILS at 10 mg/kg: Mus musculus, L1210, ip, 120 h; for ILS: 10 mg/kg. An outline of the steps:
as §2

Test [5] deals with Mus musculus. The test is described as follows: Number of survivors out of 6 ip implanted L1210 leukemia mouse tested after 80 days at 5 mg/kg. Particulars: route intraperitoneal. An outline of the steps:
as §1

In test [6] the test system is Mus musculus. The test can be described thus: Antitumor activity against ip implanted L1210 leukemia in mouse after ip administration of 5 mg/kg for 5 days expressed as increase in mean life span. The conditions noted are these: route intraperitoneal; for ILS at 5 mg/kg: Mus musculus, L1210, ip, 120 h; for ILS: 5 mg/kg. In outline:
as §2

This passage reports Cures and ILS results from ChEMBL document CHEMBL1124260, “Synthesis and antitumor activity of quaternary ellipticine glycosides, a series of novel and highly active antitumor agents” (1988).

Bounds are passed on as bounds.

`Br.CC(=O)[O-].Cc1c2cc[n+](C3O[C@H](C)[C@@H](O)[C@@H]3O)cc2c(C)c2c1[nH]c1ccc(O)cc12` (stereo partly specified) came in with a Cures with Mus musculus [1] of 1. In the test on Mus musculus [2], the increase in life span (ILS) at 30 mg/kg was > 217%.

In the case of `Cc1c2cc[n+](C3O[C@H](CO)[C@@H](O)[C@H]3O)cc2c(C)c2c1[nH]c1ccc(O)cc12.[Br-]` (stereo partly specified), the Cures in the test on Mus musculus [1] stood at 2. In the test with Mus musculus [2], the ILS at 30 mg/kg was > 387%.

In the test on Mus musculus [1], `CC(=O)[O-].Cc1c2cc[n+]([C@@H]3O[C@H](CO)[C@@H](O)[C@@H]3O)cc2c(C)c2c1[nH]c1ccc(O)cc12` registered a Cures of 1. Further, in the test with Mus musculus [2], the increase in lifespan (ILS) at 30 mg/kg was > 262%.

Take `Cc1c2cc[n+]([C@H]3O[C@H](CO)[C@@H](O)[C@H]3O)cc2c(C)c2c1[nH]c1ccc(O)cc12.[Br-]`: in the test with Mus musculus [3], the Cures is listed as 0. In the test with Mus musculus [4], this compound had an ILS at 10 mg/kg of 138%.

As for `Cc1c2cc[n+]([C@@H]3O[C@@H](C)[C@H](O)[C@H]3O)cc2c(C)c2c1[nH]c1ccc(O)cc12.[Cl-]`, the Cures with Mus musculus [1] is 1.

`CC(=O)[O-].Cc1c2cc[n+]([C@H]3O[C@@H](CO)[C@H](O)[C@H]3O)cc2c(C)c2c1[nH]c1ccc(O)cc12` displayed a Cures in the test with Mus musculus [1] of 1. The increase in lifespan (ILS) at 30 mg/kg in the test with Mus musculus [2] is > 269%.

Compound `Cc1c2cc[n+]([C@@H]3O[C@H](C)[C@@H](O)[C@H]3O)cc2c(C)c2c1[nH]c1ccc(O)cc12.[Cl-]` gave a Cures in the test with Mus musculus [1] of 1. The ILS at 30 mg/kg in the test on Mus musculus [2] is > 230%.

On to `COc1ccc2[nH]c3c(C)c4cc[n+](C5O[C@@H](C)[C@H](O)[C@@H](O)[C@H]5O)cc4c(C)c3c2c1.[Br-]` (stereo partly specified), for which the Cures in the test with Mus musculus [1] is recorded as 0. This compound also showed an ILS at 30 mg/kg with Mus musculus [2] of 56%.

`Cc1c2cc[n+]([C@@H]3O[C@H](CO)[C@@H](O)[C@@H](O)[C@H]3O)cc2c(C)c2c1[nH]c1ccc(O)cc12.[Br-]`: the Cures in the test with Mus musculus [3] was found to be 1. The ILS at 10 mg/kg in the test with Mus musculus [4] is > 254%.

`Cc1c2cc[n+]([C@@H]3O[C@H](C)[C@H](O)[C@H](O)[C@H]3O)cc2c(C)c2c1[nH]c1ccc(O)cc12.[Br-]` gave a Cures in the test on Mus musculus [1] of 0. Also, in the test on Mus musculus [2], the ILS at 30 mg/kg was 124%.

In turn, `COc1ccc2[nH]c3c(C)c4cc[n+]([C@@H]5O[C@H](C)[C@H](O)[C@H](O)[C@H]5O)cc4c(C)c3c2c1.[Br-]` gave a Cures in the test on Mus musculus [1] of 0. The compound also had an ILS at 30 mg/kg in the test with Mus musculus [2] of 20%.

The compound `Cc1c2cc[n+]([C@@H]3O[C@H](C)[C@H](O)[C@H](O)[C@H]3O)cc2c(C)c2c1[nH]c1ccccc12.[Br-]` yielded a Cures with Mus musculus [1] of 0. Moreover, in the test with Mus musculus [2], the ILS at 30 mg/kg stood at 20%.

For `CC(=O)N[C@@H]1[C@@H](O)[C@H](O)[C@@H](CO)O[C@H]1[n+]1ccc2c(C)c3[nH]c4ccc(O)cc4c3c(C)c2c1.[Cl-]`, in the test with Mus musculus [1], the Cures was 0. The ILS at 30 mg/kg with Mus musculus [2] came to 39%.

The compound `Cc1c2cc[n+]([C@H]3OC[C@@H](O)[C@H](O)[C@@H]3O)cc2c(C)c2c1[nH]c1ccc(O)cc12.[Cl-]` came in with a Cures with Mus musculus [3] of 4. Besides, the increase in lifespan (ILS) at 10 mg/kg with Mus musculus [4] was > 651%.

For the compound `CC(=O)N[C@@H]1[C@@H](O)[C@@H](O)[C@@H](CO)O[C@H]1[n+]1ccc2c(C)c3[nH]c4ccc(O)cc4c3c(C)c2c1.[Cl-]`, the Cures in the test on Mus musculus [1] came out at 0. Besides, the ILS at 30 mg/kg in the test with Mus musculus [2] was found to be 8%.

On to `COc1ccc2[nH]c3c(C)c4cc[n+](C5OCC(O)C(O)C5O)cc4c(C)c3c2c1.[Br-]` (stereo unspecified), for which the Cures in the test on Mus musculus [1] is given as 0. Moreover, the increase in life span (ILS) at 30 mg/kg with Mus musculus [2] turned out to be 56%.

In the test with Mus musculus [5], `Cc1c2cc[n+](C3OC(C(N)=O)C(O)C(O)C3O)cc2c(C)c2c1[nH]c1ccc(O)cc12.[Br-]` (stereo unspecified) came in with a Cures of 0. Besides, the ILS at 5 mg/kg in the test with Mus musculus [6] came to 49%.

With `Cc1c2cc[n+](C3CC(O)C(CO)O3)cc2c(C)c2c1[nH]c1ccc(O)cc12.[Cl-]` (stereo unspecified), in the test with Mus musculus [3], the Cures was determined as 2. Moreover, the ILS at 10 mg/kg with Mus musculus [4] is > 390%.

For the compound `CC(=O)[O-].Cc1c2cc[n+](C3OC(C)C(O)C(O)C3O)cc2c(C)c2c1[nH]c1ccc(O)cc12` (stereo unspecified), the Cures in the test with Mus musculus [1] stood at 3. The increase in life span (ILS) at 30 mg/kg in the test on Mus musculus [2] is > 615%.

The compound `COc1ccc2[nH]c3c(C)c4cc[n+](C5OC(CO)C(O)C(O)C5O)cc4c(C)c3c2c1.[Br-]` (stereo unspecified) had a Cures in the test on Mus musculus [3] of 0. Further, the ILS at 10 mg/kg with Mus musculus [4] worked out at 14%.

On to `Cc1c2cc[n+]([C@@H]3OC[C@@H](O)[C@@H](O)[C@H]3O)cc2c(C)c2c1[nH]c1ccc(O)cc12.[Br-]`, for which the Cures in the test with Mus musculus [3] is reported as 2. Moreover, the ILS at 10 mg/kg in the test with Mus musculus [4] is > 396%.

Turning to `Cc1c2cc[n+]([C@H]3O[C@@H](CO)[C@H](O)[C@@H]3O)cc2c(C)c2c1[nH]c1ccc(O)cc12.[Br-]`, the Cures with Mus musculus [3] was 2. In addition, the increase in lifespan (ILS) at 10 mg/kg in the test on Mus musculus [4] is > 391%.

`COc1ccc2[nH]c3c(C)c4cc[n+](C5O[C@@H](CO)[C@H](O)[C@@H]5O)cc4c(C)c3c2c1.[Br-]` (stereo partly specified): the Cures with Mus musculus [1] came to 0. The increase in lifespan (ILS) at 30 mg/kg with Mus musculus [2] came out at 76%.

The compound `Cc1c2cc[n+](C3OC[C@@H](O)[C@H]3O)cc2c(C)c2c1[nH]c1ccc(O)cc12.[Cl-]` (stereo partly specified) registered a Cures with Mus musculus [5] of 0. Moreover, the ILS at 5 mg/kg in the test with Mus musculus [6] amounted to 122%.

Turning to `Cc1c2cc[n+]([C@@H]3O[C@H](CO)[C@H](O)[C@@H]3O)cc2c(C)c2c1[nH]c1ccc(O)cc12.[Cl-]` (stereo in doubt; 43b), the Cures in the test with Mus musculus [3] stood at 3. Further, the increase in life span (ILS) with Mus musculus [4] was >552%.

In the test with Mus musculus [1] (30 mg/kg), `Cc1c2cc[n+]([C@@H]3OC[C@@H](O)[C@@H](O)[C@H]3O)cc2c(C)c2c1[nH]c1ccc(O)cc12.[Br-]` (stereo in doubt; 48a) displayed a Cures of 0. Further, the increase in life span (ILS) in the test with Mus musculus [2] came to 112%.

The compound `Cc1c2cc[n+]([C@@H]3OC[C@@H](O)[C@@H](O)[C@H]3O)cc2c(C)c2c1[nH]c1ccc(O)cc12.[Br-]` (stereo in doubt; 48b) showed a Cures in the test on Mus musculus [1] (30 mg/kg) of 6. In addition, the ILS with Mus musculus [2] is reported as >944%.

As to `Cc1c2cc[n+]([C@@H]3OC[C@@H](O)[C@@H](O)[C@H]3O)cc2c(C)c2c1[nH]c1ccc(O)cc12.[Br-]` (stereo in doubt; 50a), the Cures in the test on Mus musculus [1] (30 mg/kg) is recorded as 5. Also, the ILS with Mus musculus [2] is recorded as >857%.

Compound `Cc1c2cc[n+]([C@H]3O[C@@H](C)[C@@H](O)[C@@H](O)[C@@H]3O)cc2c(C)c2c1[nH]c1ccc(O)cc12.[Br-]` (stereo in doubt; 53b) registered a Cures with Mus musculus [1] (30 mg/kg) of 3. Besides, the ILS with Mus musculus [2] was >583%.

Take `Cc1c2cc[n+]([C@H]3O[C@@H](CO)[C@H](O)[C@@H](O)[C@@H]3O)cc2c(C)c2c1[nH]c1ccc(O)cc12.[Br-]` (stereo in doubt; 63a): the ILS with Mus musculus [4] came out at 52%.

As for `Cc1c2cc[n+]([C@H]3O[C@@H](CO)[C@H](O)[C@@H](O)[C@@H]3O)cc2c(C)c2c1[nH]c1ccc(O)cc12.[Br-]` (stereo in doubt; 63b), the Cures in the test with Mus musculus [5] (5 mg/kg) was found to be 0. In the test on Mus musculus [6], the ILS turned out to be 58%.

`Cc1c2cc[n+]([C@H]3O[C@@H](CO)[C@H](O)[C@@H](O)[C@@H]3O)cc2c(C)c2c1[nH]c1ccc(O)cc12.[Br-]` (stereo in doubt; 64a) displayed a Cures with Mus musculus [3] (10 mg/kg) of 0. The compound also displayed an increase in lifespan (ILS) with Mus musculus [4] of 88%.

`Cc1c2cc[n+]([C@H]3O[C@@H](CO)[C@H](O)[C@@H](O)[C@@H]3O)cc2c(C)c2c1[nH]c1ccc(O)cc12.[Br-]` (stereo in doubt; 64b) had a Cures in the test on Mus musculus [5] (5 mg/kg) of 2. Moreover, the ILS in the test on Mus musculus [6] is reported as >362%.

Compound `Cc1c2cc[n+]([C@H]3O[C@@H](CO)[C@H](O)[C@@H](O)[C@@H]3O)cc2c(C)c2c1[nH]c1ccc(O)cc12.[Br-]` (stereo in doubt; 65) had a Cures in the test with Mus musculus [3] (10 mg/kg) of 1. Besides, the ILS in the test with Mus musculus [4] is >212%.
